Article PMC6476629 (Bioorganic & medicinal chemistry, 2019)
Like-named read-outs stand apart in the source and are kept apart here.

Key:
Format in all cases: binding, HIV-1
234 nt NL4-3 RRE RNA = assay: SHAPE-MaP footprinting; conditions: cutoff +/- 0.3
[1] = molecular target: 2-AP-labeled RRE SL-IIB RNA; conditions: for Kd: at least duplicate, ± SD
Summary of the method: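 2-AP-labelled RRE SL-IIB RNA (0.1 μM, refolded at 95 °C for 3 min and snap-cooled) with 10-fold excess unlabelled competitor (loop/bulge-deleted RRE RNA, RRE SL-IIB DNA or TAR RNA). Branched peptide titrated 0-20 μM in phosphate buffer (10 mM KPi, 100 mM KCl, 1 mM MgCl2, 20 mM NaCl, pH 7.0). Excitation 310 nm; fluorescence decrease at 372 nm. Kd from Hill-equation fit; at least duplicate, SD.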

[2] = system: 5'-32P labeled RRE SL-IIB; assay: RNase footprinting; conditions: branched peptide 0-20 μM, concentration-dependent, upper stem region
Summary of the method: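 RRE SL-IIB dephosphorylated, then 5′-end labeled with [γ-32P]ATP and T4 polynucleotide kinase. Labeled RNA (10 nM) plus unlabeled SL-IIB (200 nM) refolded (95 °C 3 min, snap-cooled on ice). Incubated with peptide on ice 4 h in 10 mM Tris pH 7, 100 mM KCl, 10 mM MgCl2. RNase V1 0.002 Units, 10 min on ice; quenched. Run on 12% PAGE/7.5 M urea beside an alkaline hydrolysis ladder. Read by autoradiography.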

**Q.** How did the “change in 1M7 reactivity” value (234 nt NL4-3 RRE RNA; 1:1 RNA:BP ratio) turn out when (DLL)2KLGBY [4B3] was run?
**A.** decreased reactivity was observed at nt 28

**Q.** What about the “change in 1M7 reactivity” value (234 nt NL4-3 RRE RNA; in the presence of 4B3, ratio not stated) of the same substance?
**A.** nt 46, which forms non-canonical base pairing upon Rev,[12] exhibited increased reactivity

**Q.** What about the Kd ([1]; RRE IIB in the presence of 10× RRE DNA) of the same substance?
**A.** 1480 ± 30 nM

**Q.** What about the Kd ([1]; RRE IIB in the presence of 10× TAR RNA) of the same substance?
**A.** 3520 ± 520 nM

**Q.** And the “loss of binding affinity” value ([1]; in the presence of No Bulge RRE RNA competitor)?
**A.** ~3 fold

**Q.** And the “loss of binding affinity” value ([1]; in the presence of RRE DNA competitor)?
**A.** ~3 fold

**Q.** What about the “increase of Kd against RRE IIB” value ([1]; in the presence of TAR RNA competitor) of the same substance?
**A.** approximately 10 fold

**Q.** What about the “protection from RNase V1 cleavage” value [2] of the same substance?
**A.** reduced cleavage at G53, C54, and C65
